Lmaj promast = Leishmania major promastigote growth inhibition, primary screen. hit rate 9% among 200,000. inhibition, % at 10 µM. Leishmania major promastigotes, resazurin fluorescence viability. AID 1063, 2008; in the data active = inhibition above about 50%;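 note: promastigotes grown with compound for 44 hours at 28 °C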
Lipid droplet = inhibitors of hepatocyte lipid droplet formation, primary screen, imaging, high-throughput imaging, BODIPY stain; hit rate 0.4% among 240,000; AID 1656, 2009; inhibition, % at 6.5 µM; AML12 mouse hepatocytes, oleate lipid droplets;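 active = lipid droplet intensity inhibited by at least 50%, with more than 500 cells counted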
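Test system: AML12 hepatocytes (mouse); reagent: oleate loading, 100 µM; dosing: one dose, 6.5 µM compound; incubation: overnight exposure; signal: fluorescence imaging, 20x objective, two fields per well; read-out basis: % inhibition of corrected integrated BODIPY droplet signal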
MPTP inh = mitochondrial permeability transition pore inhibitors, primary screen, biochemical, isolated mouse mitochondria, absorbance. Ca2+ swelling absorbance, 30 min. inhibition, % at 10 µM. hit rate 1.4% among 360,000. AID 602449, 2012;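 active = inhibition of 50% or more, scaled per plate between neutral and stimulator controls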;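 note: 0% = DMSO wells given calcium and 100% = 1 mM EGTA wells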
T cruzi repl = inhibitors of intracellular T. cruzi growth, primary screen, luminescence, NIH3T3 host cells; hit rate 1.4% among 300,000; T. cruzi beta-gal in NIH3T3, 90 h; AID 1885, 2009; inhibition, % (no concentration beside the values);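 active = mean inhibition across valid replicates above about 55%, limit read from the data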;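 note: signal also drops with host cell toxicity which is not excluded here; 0% = plate median of DMSO wells and 100% = zero luminescence signal; higher percent means less beta-gal luminescence so fewer parasites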
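assay system = mouse NIH/3T3 fibroblasts infected with β-gal-expressing T. cruzi Tulahuen C4 | input = 5,000 NIH/3T3 host cells per well | buffer or medium = DMEM plus 2% FBS | timing = 3 h host attachment, then at least 90 h co-culture | measured by = GalScreen luminescence, 60 min | evaluation = luminescence reflecting intracellular parasite burden, expressed as percent inhibition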
Redox H2O2 prof = compounds producing H2O2 with reducing agent – biochemical, NIH compound library profiling, artefact control for MLSCN library redox annotation, primary screen | DTT-dependent redox cycling H2O2, phenol red/HRP absorbance; 100% = 100 µM peroxide control, 0% = buffer | activation, % at 10 µM | hit rate 0.03% among 200,000 | AID 878, 2007;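 active = activation of at least 50% relative to the plate's high and low controls in the primary single-dose screen; inactive = activation below 50%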;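 note: compound incubated with DTT at 0.8 mM final as the reducing agent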
The depositor's hits bear a star; . = no result given. The entries come from a sample that favours hits as a whole.

SMILES	Lmaj promast	Lipid droplet	MPTP inh	T cruzi repl	Redox H2O2 prof
Cc1nnc(SCC(=O)c2cc(C)n(-c3c(C)n(C)n(-c4ccccc4)c3=O)c2C)s1	-9	.	-1	-5	-3
O=C(NC1CCCC1)C(c1ccncc1)N(Cc1ccccc1)C(=O)Cc1cccs1 (configuration not stated)	-3	.	0	33	0
Cc1sc2nc(COC(=O)CNC(=O)c3ccc(C(C)(C)C)cc3)[nH]c(=O)c2c1C	31	-21	2	-12	0
CC(C)C(=O)NNS(=O)(=O)c1ccccc1[N+](=O)[O-]	54*	14	-2	1	-1
O=C(NC1CCCC1)c1cccc(NC(=O)c2ccco2)c1	86*	.	0	-11	0
Cc1cc(C)c(C(=O)CSc2nnc(N)s2)cc1C	.	-1	0	-21	.
CSc1ccc(C(=O)C2CCCN(Cc3cccn3-c3cccnc3)C2)cc1 (configuration not stated)	85*	-26	4	30	0
CCOC(=O)c1sc(NC(=O)c2ccc(S(=O)(=O)N(C)C)cc2)cc1C	29	13	33	65*	1
COc1ccc(C2CC(c3cccs3)=NN2C(=S)Nc2ccccc2)cc1OC (configuration not stated)	71*	28	-2	8	1
Nc1nc2c(nnn2C2CC(O)C(CO)O2)c(=O)[nH]1 (configuration not stated)	.	.	-4	.	.
Nc1nc2c(Br)ccc(Br)c2cc1C(=O)NCc1cccc2ccccc12	.	.	3	.	.
O=C(NCCc1c[nH]c2ccccc12)c1cc2sccc2n1Cc1ccccc1	100*	44	2	18	1
CN(C)c1ccc(C2SCCN2C(=O)c2ccc([N+](=O)[O-])cc2)cc1 (configuration not stated)	-1	8	-1	58*	0
COc1ccc(-c2noc(CN(C)C(=O)CCCN3C(=O)[C@H]4CC=CC[C@H]4C3=O)n2)cc1	.	.	-2	.	.
CNC(=S)N(CCc1c(C)[nH]c2ccc(C)cc12)Cc1ccco1	14	-11	-1	-6	0
O=C(CCCN1CCN(c2ccccc2)CC1)c1ccc(F)cc1	.	.	-1	.	.
Cc1ccc(S(=O)(=O)NCC(c2cccnc2)N2CCN(Cc3ccccc3)CC2)cc1 (configuration not stated)	.	-17	-2	57*	.
Cc1ccnc(SCC(=O)c2ccc(Br)cc2)c1C#N	5	-10	0	74*	0
COc1cccc(OCCOCC(O)CN2CCN(Cc3ccc(Cl)cc3)CC2)c1 (configuration not stated)	52*	-13	1	26	0
O=C(NCCO)c1cc([N+](=O)[O-])cc2c1C=Cc1ccccc1O2	95*	-5	2	54	0
COc1ccc(NC(=O)C(C)N2C(=O)C3CC=C(Cl)CC3C2=O)cc1 (configuration not stated)	.	-10	1	-3	.
COC(=O)c1oc2ccc(Br)cc2c1NC(=O)CN1CCN(C)CC1	100*	.	1	-12	1
CN(C(=O)c1cccc(NC(=O)Cc2ccc(NC(=O)C3CCCN(C(=O)CCc4ccccc4)C3)cc2)c1)C1CCC1 (configuration not stated)	.	.	1	.	.
Oc1ccc2ccccc2c1C=NC1CCCCC1	62*	-2	2	-20	-2
O=C1C2CCCN2C(=O)N1CCN1CCN(c2ccccc2)CC1 (configuration not stated)	61*	11	1	-25	0
SMILES	Lmaj promast	Lipid droplet	MPTP inh	T cruzi repl	Redox H2O2 prof
COc1cc(/C=C(\CC(=O)O)c2nc3ccccc3s2)cc(OC)c1O	-7	25	1	-11	-1
CCC(C)NCCOCCOc1ccc(Cl)c2ccccc12 (configuration not stated)	100*	24	44	55*	0
O=C(Nc1cccc([N+](=O)[O-])c1)c1ccc([N+](=O)[O-])o1	.	.	-3	.	.
O=C(Nc1ccccc1N1CCN(c2ccccc2)CC1)C12CC3CC(CC(C3)C1)C2	98*	0	2	25	1
Cc1ccccc1NC(=S)NCCc1ccccc1	0	3	0	-6	0
Cc1ccc(CNC(=O)C2CCC(=O)N2C(C)C)cc1 (configuration not stated)	.	-6	-1	-6	.
CC(C(=O)NCCCc1ccccc1)c1ccc([N+](=O)[O-])cc1 (configuration not stated)	0	-11	1	6	0
